Reference: ChEMBL document CHEMBL4011643, “Triaryl Benzimidazoles as a New Class of Antibacterial Agents against Resistant Pathogenic Microorganisms” (J Med Chem, 2017)
In brackets after ≈: the same amount, converted by molar mass. Activity calls are given as the source filed them.

What was measured:
Pseudomonas aeruginosa [1] = assay: Antibacterial activity against Pseudomonas aeruginosa PAO1 after 20 hrs in the presence of Pa-beta-N and magnesium ions by broth microdilution method; assay type: functional; conditions: PAO1, 20 h
In short: (§1)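 Broth microdilution in Tryptic Soy Broth, done in triplicate. Growth was read as OD600 after 20 h. MIC is the lowest drug concentration giving OD600 below 0.1.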

Klebsiella pneumoniae [2] = assay: Antibacterial activity against Klebsiella pneumoniae NCTC 13368 after 20 hrs by broth microdilution method; assay type: functional; conditions: NCTC 13368, 20 h; in short: as §1
Acinetobacter baumannii [3] = assay: Ratio of MIC for Acinetobacter baumannii ATCC 17978 in absence of PMBN to MIC for Acinetobacter baumannii ATCC 17978 in presence of PMBN; assay type: functional
In short: (§2)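 Fold change: MIC without divided by MIC with 30 μg/mL PMBN. Both MICs were by TSB broth microdilution, with an OD600 <0.1 cutoff at 20 h.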

Klebsiella pneumoniae [4] = assay: Ratio of MIC for Klebsiella pneumoniae NCTC 13368 in absence of PMBN to MIC for Klebsiella pneumoniae NCTC 13368 in presence of PMBN; assay type: functional; in short: as §2
Enterococcus faecalis [5] = assay: Antibacterial activity against vancomycin-resistant Enterococcus faecalis NCTC 12201 after 20 hrs by broth microdilution method; assay type: functional; conditions: NCTC 12201, 20 h
In short: (§3)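 Broth microdilution in Tryptic Soy Broth; growth read as OD600 after 20 h. MIC taken as the lowest drug concentration giving OD600 below 0.1. Run in triplicate.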

Pseudomonas aeruginosa [6] = assay: Ratio of MIC for Pseudomonas aeruginosa NCTC 13437 in absence of PMBN to MIC for Pseudomonas aeruginosa NCTC 13437 in presence of PMBN; assay type: functional; in short: as §2
Staphylococcus aureus [7] = assay: Antibacterial activity against methicillin-sensitive Staphylococcus aureus ATCC 9144 after 20 hrs by broth microdilution method; assay type: functional; conditions: ATCC 9144, 20 h; in short: as §1
Acinetobacter baumannii [8] = assay: Antibacterial activity against Acinetobacter baumannii ATCC 17978 after 20 hrs in the presence of PMBN by broth microdilution method; assay type: functional; conditions: ATCC 17978, 20 h; in short: as §1
Enterococcus faecalis [9] = assay: Antibacterial activity against vancomycin-sensitive Enterococcus faecalis NCTC 775 after 20 hrs by broth microdilution method; assay type: functional; conditions: NCTC 775, 20 h; in short: as §1
Staphylococcus aureus [10] = assay: Antibacterial activity against methicillin-resistant Staphylococcus aureus EMRSA-15 after 20 hrs by broth microdilution method; assay type: functional; conditions: EMRSA-15, 20 h; in short: as §3
Acinetobacter baumannii [11] = assay: Antibacterial activity against Acinetobacter baumannii AYE after 20 hrs by broth microdilution method; assay type: functional; in short: as §1
Klebsiella pneumoniae [12] = assay: Ratio of MIC for Klebsiella pneumoniae M6 in absence of PMBN to MIC for Klebsiella pneumoniae M6 in presence of PMBN; assay type: functional; in short: as §2
Acinetobacter baumannii [13] = assay: Ratio of MIC for Acinetobacter baumannii AYE in absence of PMBN to MIC for Acinetobacter baumannii AYE in presence of PMBN; assay type: functional; in short: as §2
Staphylococcus aureus [14] = assay: Antibacterial activity against methicillin-resistant Staphylococcus aureus MRSA252 after 20 hrs by broth microdilution method; assay type: functional; conditions: MRSA252, 20 h; in short: as §3
Klebsiella pneumoniae [15] = assay: Antibacterial activity against Klebsiella pneumoniae NCTC 13368 after 20 hrs in the presence of Pa-beta-N and magnesium ions by broth microdilution method; assay type: functional; conditions: NCTC 13368, 20 h; in short: as §1
Acinetobacter baumannii [16] = assay: Ratio of MIC for Acinetobacter baumannii ATCC 17978 in absence of Pa-beta-N to MIC for Acinetobacter baumannii ATCC 17978 in presence of Pa-beta-N; assay type: functional
In short: (§4)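 Both MICs were by TSB broth microdilution, with an OD600 <0.1 cutoff at 20 h.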

[17] = Stabilization of FAM/TAMRA-labeled AT-rich DNA duplex (unknown origin) assessed as change in melting temperature at 1 uM by FRET-based assay
In short: (§5)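 FRET melting of a FAM/TAMRA-labelled AT-rich oligonucleotide, 400 nM working solution in 50 mM potassium, 50 mM cacodylate, pH 7.4. DNA was annealed at 85 °C for 6 min, then held at 25 °C for 5 h, and mixed 1:1 with sample. Fluorescence was read every 0.5 °C from 30 to 100 °C, with a 30 s hold per step. ΔTm is measured against the blank, in triplicate.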

Enterococcus faecalis [18] = assay: Bactericidal activity against vancomycin-resistant Enterococcus faecalis NCTC 12201 assessed as time required to kill bacteria by >6 log10CFU/ml at 4 times MIC by Miles Misra dilution method; assay type: functional
In short: (§6)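 Flasks of TSB inoculated at ~10^6 cfu/mL, compound added at 4 × MIC, shaken at 200 rpm and 37 °C. Samples taken at 1, 2, 4, 6 and 24 h and plated by Miles Misra dilution for CFU/mL. Bactericidal means a loss of >3 log CFU/mL. Three independent repeats, error bars SD.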

Acinetobacter baumannii [19] = assay: Antibacterial activity against Acinetobacter baumannii AYE after 20 hrs in the presence of PMBN by broth microdilution method; assay type: functional; in short: as §1
Pseudomonas aeruginosa [20] = assay: Antibacterial activity against Pseudomonas aeruginosa NCTC 13437 after 20 hrs in the presence of Pa-beta-N and magnesium ions by broth microdilution method; assay type: functional; conditions: NCTC 13437, 20 h; in short: as §1
Enterococcus faecium = assay: Antibacterial activity against vancomycin-resistant Enterococcus faecium NCTC 12204 after 20 hrs by broth microdilution method; assay type: functional; conditions: NCTC 12204, 20 h; in short: as §3
Acinetobacter baumannii [21] = assay: Ratio of MIC for Acinetobacter baumannii AYE in absence of Pa-beta-N to MIC for Acinetobacter baumannii AYE in presence of Pa-beta-N; assay type: functional; in short: as §4
[22] = Cytotoxicity against human HeLa cells assessed as cell viability at 25 uM after 24 hrs by MTT assay; assay type: cell-based; conditions: read-out: Activity
In short: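 HeLa cells, 10000 per well, were grown at 37 °C in 5% CO2 and allowed to settle for 24 h. Compound was then added in triplicate for 24 h of continuous exposure. Viability was read by MTT colorimetry, with absorbance at 570 nm.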

Pseudomonas aeruginosa [23] = assay: Antibacterial activity against Pseudomonas aeruginosa NCTC 13437 after 20 hrs in the presence of PMBN by broth microdilution method; assay type: functional; conditions: NCTC 13437, 20 h; in short: as §1
Pseudomonas aeruginosa [24] = assay: Antibacterial activity against Pseudomonas aeruginosa NCTC 13437 after 20 hrs by broth microdilution method; assay type: functional; conditions: NCTC 13437, 20 h; in short: as §1
Acinetobacter baumannii [25] = assay: Antibacterial activity against Acinetobacter baumannii ATCC 17978 after 20 hrs in the presence of Pa-beta-N and magnesium ions by broth microdilution method; assay type: functional; conditions: ATCC 17978, 20 h; in short: as §1
Staphylococcus aureus [26] = assay: Bactericidal activity against methicillin-resistant Staphylococcus aureus EMRSA-15 assessed as time required to kill bacteria by >6 log10CFU/ml at 4 times MIC by Miles Misra dilution method; assay type: functional; in short: as §6
Pseudomonas aeruginosa [27] = assay: Ratio of MIC for Pseudomonas aeruginosa PAO1 in absence of PMBN to MIC for Pseudomonas aeruginosa PAO1 in presence of PMBN; assay type: functional; in short: as §2
Klebsiella pneumoniae [28] = assay: Ratio of MIC for Klebsiella pneumoniae NCTC 13368 in absence of Pa-beta-N to MIC for Klebsiella pneumoniae NCTC 13368 in presence of Pa-beta-N; assay type: functional; in short: as §4
Klebsiella pneumoniae [29] = assay: Ratio of MIC for Klebsiella pneumoniae M6 in absence of Pa-beta-N to MIC for Klebsiella pneumoniae M6 in presence of Pa-beta-N; assay type: functional; in short: as §4
Acinetobacter baumannii [30] = assay: Antibacterial activity against Acinetobacter baumannii AYE after 20 hrs in the presence of Pa-beta-N and magnesium ions by broth microdilution method; assay type: functional; in short: as §1
Klebsiella pneumoniae [31] = assay: Antibacterial activity against Klebsiella pneumoniae NCTC 13368 after 20 hrs in the presence of PMBN by broth microdilution method; assay type: functional; conditions: NCTC 13368, 20 h; in short: as §1
Pseudomonas aeruginosa [32] = assay: Antibacterial activity against Pseudomonas aeruginosa PAO1 after 20 hrs in the presence of PMBN by broth microdilution method; assay type: functional; conditions: PAO1, 20 h; in short: as §1
Klebsiella pneumoniae [33] = assay: Antibacterial activity against Klebsiella pneumoniae M6 after 20 hrs in the presence of PMBN by broth microdilution method; assay type: functional; conditions: M6, 20 h; in short: as §1
Enterococcus faecalis [34] = assay: Bactericidal activity against vancomycin-resistant Enterococcus faecalis NCTC 12201 at 4 times MIC after 10 hrs by Miles Misra dilution method; assay type: functional
Klebsiella pneumoniae [35] = assay: Antibacterial activity against Klebsiella pneumoniae M6 after 20 hrs in the presence of Pa-beta-N and magnesium ions by broth microdilution method; assay type: functional; conditions: M6, 20 h; in short: as §1
Acinetobacter baumannii [36] = assay: Antibacterial activity against Acinetobacter baumannii ATCC 17978 after 20 hrs by broth microdilution method; assay type: functional; conditions: ATCC 17978, 20 h; in short: as §1
Klebsiella pneumoniae [37] = assay: Antibacterial activity against Klebsiella pneumoniae M6 after 20 hrs by broth microdilution method; assay type: functional; conditions: M6, 20 h; in short: as §1
Staphylococcus aureus [38] = assay: Bactericidal activity against methicillin-resistant Staphylococcus aureus EMRSA-15 at 4 times MIC after 10 hrs by Miles Misra dilution method; assay type: functional
Pseudomonas aeruginosa [39] = assay: Ratio of MIC for Pseudomonas aeruginosa NCTC 13437 in absence of Pa-beta-N to MIC for Pseudomonas aeruginosa NCTC 13437 in presence of Pa-beta-N; assay type: functional; in short: as §4
[40] = Stabilization of FAM/TAMRA-labeled AT-rich DNA duplex (unknown origin) assessed as change in melting temperature at 5 uM by FRET-based assay; in short: as §5
Pseudomonas aeruginosa [41] = assay: Antibacterial activity against Pseudomonas aeruginosa PAO1 after 20 hrs by broth microdilution method; assay type: functional; conditions: PAO1, 20 h; in short: as §1

For Cc1nc2ccc(C(=O)Nc3cccc(-c4ccc(-n5c(C)nc6cc(C(=O)NCCCCN(C)C)ccc65)nc4)c3)cc2[nH]1, the MIC (Pseudomonas aeruginosa [1]) was over 32 µg/mL, the MIC (Klebsiella pneumoniae [2]) was over 32 µg/mL and the Ratio (Acinetobacter baumannii [3]) was 2. For the same compound, the Ratio (Klebsiella pneumoniae [4]) was 4, the MIC (Enterococcus faecalis [5]) was 0.25 µg/mL (≈ 0.416 µM) and the Ratio (Pseudomonas aeruginosa [6]) was over 16. The MIC (Staphylococcus aureus [7]) was 0.5 µg/mL (≈ 0.832 µM), the MIC (Acinetobacter baumannii [8]) was 8 µg/mL and the MIC (Enterococcus faecalis [9]) was 0.5 µg/mL (≈ 0.832 µM). The MIC (Staphylococcus aureus [10]) was 1 µg/mL (≈ 1.66 µM), the MIC (Acinetobacter baumannii [11]) was over 32 µg/mL and the Ratio (Klebsiella pneumoniae [12]) was 4. For the same compound, the Ratio (Acinetobacter baumannii [13]) was 2, the MIC (Staphylococcus aureus [14]) was 2 µg/mL (≈ 3.33 µM) and the MIC (Klebsiella pneumoniae [15]) was 32 µg/mL. The Ratio (Acinetobacter baumannii [16]) was 2 - 4, the deltaTm [17] was 0.3 °C and the Time (Enterococcus faecalis [18]) was 2 h. It also gave an MIC (Acinetobacter baumannii [19]) of 8 µg/mL, an MIC (Pseudomonas aeruginosa [20]) of over 32 µg/mL and an MIC (Enterococcus faecium) of at most 0.125 µg/mL. For the same compound, the Ratio (Acinetobacter baumannii [21]) was 2 - 4, the viability at 24 h, 25 µM [22] was over 98% and the MIC (Pseudomonas aeruginosa [23]) was 16 µg/mL. It also gave an MIC (Pseudomonas aeruginosa [24]) of over 32 µg/mL, an MIC (Acinetobacter baumannii [25]) of 8 µg/mL and a Time (Staphylococcus aureus [26]) of 2 h. For the same compound, the Ratio (Pseudomonas aeruginosa [27]) was over 16, the Ratio (Klebsiella pneumoniae [28]) was 2 - 4 and the Ratio (Klebsiella pneumoniae [29]) was “>=4”. It also gave an MIC (Acinetobacter baumannii [30]) of 16 µg/mL, an MIC (Klebsiella pneumoniae [31]) of 32 µg/mL and an MIC (Pseudomonas aeruginosa [32]) of 16 µg/mL. For the same compound, the MIC (Klebsiella pneumoniae [33]) was 16 µg/mL, the Activity (Enterococcus faecalis [34]) was “inactive” and the MIC (Klebsiella pneumoniae [35]) was 16 µg/mL. The MIC (Acinetobacter baumannii [36]) was over 32 µg/mL, the MIC (Klebsiella pneumoniae [37]) was over 32 µg/mL and the Activity (Staphylococcus aureus [38]) was “inactive”. For the same compound, the Ratio (Pseudomonas aeruginosa [39]) was 2 - 4, the deltaTm [40] was 0.6 °C and the MIC (Pseudomonas aeruginosa [41]) was over 32 µg/mL.
